Assay results as given in ChEMBL document CHEMBL4616606, “New compounds for a good old class: Synthesis of two Β-lactam bearing cephalosporins and their evaluation with a multidisciplinary approach” (Bioorg Med Chem, 2020).

Columns and labels:
Salmonella typhimurium = test: Antimicrobial activity against Salmonella enterica LT2 ATCC 700720 by CLSI method; type: functional, Salmonella enterica subsp. enterica serovar Typhimurium; settings: for MIC50 / MIC: Salmonella enterica, LT2 ATCC 700720; for MIC: read-out: MIC100
Staphylococcus aureus = test: Antimicrobial activity against Staphylococcus aureus by CLSI method; type: functional; settings: for MIC50 / MIC: Staphylococcus aureus; for MIC: read-out: MIC100
Bacillus subtilis = test: Antimicrobial activity against Bacillus subtilis by CLSI method; type: functional; settings: for MIC50 / MIC: Bacillus subtilis; for MIC: read-out: MIC100
Escherichia coli = test: Antimicrobial activity against Escherichia coli JM107 by CLSI method; type: functional; settings: for MIC50 / MIC: Escherichia coli, JM107; for MIC: read-out: MIC100
MRC5 [1] = test: Cytotoxicity against human MRC5 cells assessed as reduction in cell viability at 25 ug/ml after 24 hrs by MTT assay; type: cell-based; settings: mrc5, 24 h
Method in brief: (§1)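 MTT colorimetric viability test; human embryonic lung MRC5 cells or human lung cancer Calu-1 cells exposed 24 h to compound over 0.5–50 µg/ml; DMSO vehicle up to 0.4% v/v. Two or three independent experiments, each in triplicate, reported as mean ± SD.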

MRC5 [2] = test: Cytotoxicity against human MRC5 cells assessed as reduction in cell viability at 0.5 to 25 ug/ml after 24 hrs by MTT assay; type: cell-based; settings: mrc5, 24 h; method in brief: as §1
Calu-1 = test: Cytotoxicity against human Calu1 cells assessed as reduction in cell viability at 50 ug/ml after 24 hrs by MTT assay; type: cell-based; settings: calu-1, 24 h; method in brief: as §1

SMILES | MLD (Salmonella typhimurium) | MIC50 (Salmonella typhimurium) [µg/mL] | MIC (Salmonella typhimurium) [µg/mL] | MLD (Staphylococcus aureus) | MIC50 (Staphylococcus aureus) [µg/mL] | MIC (Staphylococcus aureus) [µg/mL] | MLD (Bacillus subtilis) | MIC50 (Bacillus subtilis) [µg/mL] | MIC (Bacillus subtilis) [µg/mL] | MLD (Escherichia coli) [µg/mL] | MIC50 (Escherichia coli) [µg/mL] | MIC (Escherichia coli) [µg/mL] | Activity (MRC5 [1]) [%] | Activity (MRC5 [2]) | Activity (Calu-1)
CC(=O)OCC1=C(C(=O)[O-])N2C(=O)[C@@H](NC(=O)CCCCCCCC3C(=O)N(c4ccccc4)C3c3ccccc3)[C@H]2SC1.[Na+] (mixture of isomers) | >256 µg/mL | > 256 | > 256 | >=1 ug ml-1 | < 0.25 | 1 | >16 µg/mL | < 0.25 | 0.75 | >256 | > 256 | > 256 |  |  | 
COc1ccc(N2C(=O)C(CCCCCCCC(=O)N[C@@H]3C(=O)N4C(C(=O)[O-])=C(COC(C)=O)CS[C@H]34)C2c2ccccc2)cc1.[Na+] (mixture of isomers) | >256 µg/mL | > 256 | > 256 | 0.25 µg/mL | > 0.12 | < 0.25 | >=2 - 4 ug ml-1 | < 0.12 | 0.25 | >256 | > 256 | > 256 | 20 |  | 
COc1ccc(N2C(=O)C(CC(=O)N[C@@H]3C(=O)N4C(C(=O)[O-])=C(COC(C)=O)CS[C@H]34)C2c2ccccc2)cc1.[Na+] (mixture of isomers) | >256 µg/mL | > 256 | > 256 | >1.5 µg/mL | < 0.25 | 1.5 | >=128 ug ml-1 | < 0.25 | 0.75 | >256 | > 256 | > 256 |  | Non-Toxic | 
CO/N=C(\C(=O)N[C@@H]1C(=O)N2C(C(=O)O)=C(CSc3nc(=O)c(=O)[nH]n3C)CS[C@H]12)c1csc(N)n1.[Na+] | >=2 ug ml-1 | < 0.25 | 0.25 | >7 µg/mL | 2 to 4 | 5.5 | >=1 ug ml-1 | < 0.25 | 0.75 | >1 | < 0.25 | 0.25 |  |  | 
CC(=O)OCC1=C(C(=O)[O-])N2C(=O)[C@@H](NC(=O)CC3C(=O)N(c4ccc(C)c(C)c4)C3c3ccccc3)[C@H]2SC1.[Na+] (mixture of isomers) | >256 µg/mL | > 256 | > 256 | >16 µg/mL | > 1 | 4 to 8 | >=3.5 ug ml-1 | < 0.25 | 3.5 | >256 | > 256 | > 256 | 20 |  | 
CC(=O)OCC1=C(C(=O)[O-])N2C(=O)[C@@H](NC(=O)CCC3C(=O)N(c4ccccc4)C3c3ccccc3)[C@H]2SC1.[Na+] (mixture of isomers) | >256 µg/mL | > 256 | > 256 | >=3 ug ml-1 | 0.25 to 0.5 | 2.5 | >32 µg/mL | < 0.25 | 1 | >256 | > 256 | > 256 |  | Non-Toxic | Toxic
COc1ccc(N2C(=O)C(CC(=O)N[C@@H]3C(=O)N4C(C(=O)[O-])=C(COC(C)=O)CS[C@H]34)C2c2ccc(Cl)cc2)cc1.[Na+] (mixture of isomers) | >256 µg/mL | > 256 | > 256 | >32 µg/mL | 4 to 8 | 32 | >256 µg/mL | < 4 | 32 | >256 | > 256 | > 256 |  | Non-Toxic | 
COc1ccc(N2C(=O)C(CCCCCC(=O)N[C@@H]3C(=O)N4C(C(=O)[O-])=C(COC(C)=O)CS[C@H]34)C2c2ccccc2)cc1.[Na+] (mixture of isomers) | >256 µg/mL | > 256 | > 256 | >=1.75 - 2 ug ml-1 | 0.75 | 1.75 | >=0.75 ug ml-1 | < 0.12 | 0.25 to 0.35 | >256 | > 256 | > 256 |  | Non-Toxic | 
CC(=O)OCC1=C(C(=O)[O-])N2C(=O)[C@@H](NC(=O)CCC3C(=O)N(c4ccc(C)c(C)c4)C3c3ccccc3)[C@H]2SC1.[Na+] (mixture of isomers) | >256 µg/mL | > 256 | > 256 | >16 µg/mL | 1 | 4 to 6 | 64 µg/mL | ≤ 1 | 2 | >256 | > 256 | > 256 |  | Non-Toxic | 
CC(=O)OCC1=C(C(=O)[O-])N2C(=O)[C@@H](NC(=O)CCCCCC3C(=O)N(c4ccccc4)C3c3ccccc3)[C@H]2SC1.[Na+] (mixture of isomers) | >256 µg/mL | > 256 | > 256 | >4 µg/mL | 1.5 to 2 | 3.5 to 4 | >32 µg/mL | < 0.25 | 0.5 | >256 | > 256 | > 256 |  | Non-Toxic | Toxic
COc1ccc(N2C(=O)C(CC(=O)N[C@@H]3C(=O)N4C(C(=O)[O-])=C(COC(C)=O)CS[C@H]34)C2c2ccc([N+](=O)[O-])cc2)cc1.[Na+] (mixture of isomers) | >256 µg/mL | > 256 | > 256 | >32 µg/mL | 4 to 8 | 32 | >256 µg/mL | 8 | 32 | >256 | > 256 | > 256 |  | Non-Toxic | 
CC(=O)OCC1=C(C(=O)[O-])N2C(=O)[C@@H](NC(=O)CC3C(=O)N(c4ccccc4)C3c3ccccc3)[C@H]2SC1.[Na+] (mixture of isomers) | >256 µg/mL | > 256 | > 256 | >3 µg/mL | 0.75 | 2.5 | >2.5 µg/mL | < 0.25 | 2.5 | >256 | > 256 | > 256 |  |  | 
